# This sample holds only a part of the variants without activity.
# B1: tRNA (parent)
# chain: GUUCCGUUGGCGUAAUGGUAACGCGUCUCCCUCCUAAGGAGAAGACUGCGGGUUCGAGUCCCGUACGGAACG
# Variants of: B1
# Test: yeast fitness relative to wild type (ratio to wild type); higher = fitter; tRNA-Arg(CCU), competitive growth, 37 C, YPD
# In short: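 Variants of the tRNA-Arg(CCU) gene, chemically synthesised with a 3% per-site mutation rate at 69 sites, were placed at the native genomic locus in Saccharomyces cerevisiae. The pooled strains were competed in YPD at 37°C for 24 hours in six parallel replicates. Gene amplicons from the start population and from each end population were read by 100-nucleotide paired-end sequencing. Darwinian fitness relative to wild type came from changes in genotype frequencies; genotypes needed ≥ 100 starting reads, and estimates < 0.5 were set to 0.5.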
row,Variant,yeast fitness
1,GUUCCGCUGGCGUAAUGGUAACGCGUCUCCCUCUUAAGGAGAAGACUGCGGGUUCGAGUCCCGUAUGGAACG [U7C C34U C66U],≤ 0.5
2,GUUCCGCUGGCGUAAUGGUAACGCGUCUCCCUCCUAAGGAGAAGAAUGCGGGUUCGAGUCCCGUACGGAACG [U7C C46A],0.798
3,GUUCCGCUGGCGUAAUGGUAACGCGUCUCCCUCCUAAGGAGAAGAAUGCGAGAUCGAGUCCAGUACGAAACG [U7C C46A G51A U53A C62A G68A],0.579
4,GUUCCGCUGGCGUAAUGGUAACGCGUCUCCCUCCUAAGGAGAAGAUUGCGGGUUCGAGUCACUUACAGAACG [U7C C46U C61A G63U G67A],≤ 0.5
5,GUUCCGCUGGCGUAAUGGUAACGCGUCUCCCUCCUAAGGAGAAGAUUGCGGGUUCGAGGCCCGUACUGAACG [U7C C46U U59G G67U],≤ 0.5
6,GUUCCGCUGGCGUAAUGGUAACGCGUCUCCCUCCUAAGGAGAAGACUGAGGGUUCGAGUCCCGUACUGAACG [U7C C49A G67U],0.59
7,GUUCCGCUGGCGUAAUGGUAACGCGUCUCCCUCCUAAGGAGAAGACUGUGGGUUAGAGUCCCGUACGGAACG [U7C C49U C55A],≤ 0.5
8,GUUCCGCUGGCGUAAUGGUAACGCGUCUCCCUCCUAAGGAGAAGACUGUGGGUUCAAGUCCCGUCCGGAACG [U7C C49U G56A A65C],0.607
9,GUUCCGCUGGCGUAAUGGUAACGCGUCUCCCUCCUAAGGAGAAGACUGCGGGUUAGAGUCCCGUACGGAACG [U7C C55A],0.567
10,GUUCCGCUGGCGUAAUGGUAACGCGUCUCCCUCCUAAGGAGAAGACUGCGGGUUGGAGUCCCGUACGGAACG [U7C C55G],0.628
11,GUUCCGCUGGCGUAAUGGUAACGCGUCUCCCUCCUAAGGAGAAGACUGCGGGUUCGAGUACCGUACGGAACG [U7C C60A],0.674
12,GUUCCGCUGGCGUAAUGGUAACGCGUCUCCCUCCUAAGGAGAAGACUGCGGGUUCGAGUGCCGUACGGAACG [U7C C60G],0.583
13,GUUCCGCUGGCGUAAUGGUAACGCGUCUCCCUCCUAAGGAGAAGACUGCGGGUUCGAGUUCCGUACGGAACG [U7C C60U],0.785
14,GUUCCGCUGGCGUAAUGGUAACGCGUCUCCCUCCUAAGGAGAAGACUGCGGGUUCGAGUCACGUACGGAACG [U7C C61A],0.678
15,GUUCCGCUGGCGUAAUGGUAACGCGUCUCCCUCCUAAGGAGAAGACUGCGGGUUCGAGUCGCGUCCGGAACG [U7C C61G A65C],≤ 0.5
16,GUUCCGCUGGCGUAAUGGUAACGCGUCUCCCUCCUAAGGAGAAGACUGCGGGUUCGAGUCGCGUGCGGAACG [U7C C61G A65G],0.57
17,GUUCCGCUGGCGUAAUGGUAACGCGUCUCCCUCCUAAGGAGAAGACUGCGGGUUCGAGUCCUGUAGGGAACG [U7C C62U C66G],≤ 0.5
18,GUUCCGCUAGCGUAAUGGUAACGGGUCUCCCUCCUAAGGAGAAGUCUGAGGGAUCGAGUCCCGUACGGAACG [U7C G9A C24G A45U C49A U53A],0.681
19,GUUCCGCUCGCGUAAUGGUGACGCGUCUCCCUCCUAAGGAAAAGACUGCGGGUUCGAGUCCCGUACGGAACG [U7C G9C A20G G41A],≤ 0.5

row,Variant,yeast fitness
1,GUUCCGCUGACGUAAUGGUAACGGGUCUCCCUCUUAAGGAGAUGACUGCGGGUUCGAGUCCCGUACGGAACG [U7C G10A C24G C34U A43U],≤ 0.5
2,GUUCCGCUGACGUAAUGGUAACGCGUCUCGCUCCUACGGAGAAGACUGCGGGUUCGAGUCCCGUACGGAACG [U7C G10A C30G A37C],0.554
3,GUUCCGCUGACGUAAUGGUAACGCGUCUCCCUCCUAAGGAGAAGACUGCCGGUUCGAGUCCCGUACGGAACG [U7C G10A G50C],≤ 0.5
4,GUUCCGCUGACGUAAUGGAAACGCGUCUCCCUCCUAAGGAGAACACUGCGGGUUCGAGUCCCGUACCGAACG [U7C G10A U19A G44C G67C],≤ 0.5
5,GUUCCGCUGCCGUAAUGGUAACGCGUCUCCCUCCUAAGGAGACGACUGCGGGUUCGAGUCCCGUACGGAACG [U7C G10C A43C],0.549
6,GUUCCGCUGGCAUAAUGGUCGCGAGUAUCCCUCCUCAGGAGAAGACUGCGGGUUCGAGUCCCGUACGGAACG [U7C G12A A20C A21G C24A C27A A36C],≤ 0.5
7,GUUCCGCUGGCAUAAUGGUAACGCGUCUCCCUCCUAAGGAGAAGCCUGUGGGUUCGAGUCGCGUCCGGAACG [U7C G12A A45C C49U C61G A65C],≤ 0.5
8,GUUCCGCUGGCAGCAUGGUAACGCGUCUCCCUCCCAAGGAGAAGACUGUGGGUUCGAGUCCCGUACGGAACG [U7C G12A U13G A14C U35C C49U],≤ 0.5
9,GUUCCGCUGGCCUAAUGGUAACGCGUCUCCCACCUAAGAAGAAGACUGGGGGUUCGAGUCCCGUACGGAACG [U7C G12C U32A G39A C49G],0.602
10,GUUCCGCUGGCGUAAUGAUAAGGCGUCUCCCUCCUAAGGAGAAGACUGCGGGUUCGAGUCCCGUACGGAACG [U7C G18A C22G],0.586
11,GUUCCGCUGGCGUAAUGAUAAGGCGUCUCCCUCCUAAGGAGAAGACUGCGGGUUCGAGUCCUGUACGGAGCG [U7C G18A C22G C62U A70G],≤ 0.5
12,GUUCCGCUGGCGUAAUGAUAACGCGUCUCUCUCAUAAGGAGAAGACUGCGGGUUCGAGUCCCGUACGGAACG [U7C G18A C30U C34A],≤ 0.5
13,GUUCCGCUGGCGUAAUGAUAACGCGUCUCCAUCCUAAGGAGAAGACUGCGGGUUCCAGUCCCGUACGGAACG [U7C G18A C31A G56C],≤ 0.5
14,GUUCCGCUGGCGUAAUGCUAACGCGUCUCCCUCCUAAGGAGAAGACUGCGGGUUCGAGUCUCGUACGGAACG [U7C G18C C61U],≤ 0.5
15,GUUCCGCUGGCGUAAUGCUAACGCGUCUCCCUCCUAAGGAGAAGACUGCGGGUUCGAGGCCCGUACGGAACG [U7C G18C U59G],≤ 0.5
16,GUUCCGCUGGCGUAAUGGUAACACGUCUCCCUGCUAAGGAGAAGACUGCGGGUUCGAGUCCCGUACGGAACG [U7C G23A C33G],≤ 0.5
17,GUUCCGCUGGCGUAAUGGUAACCCGUCUCCCUCCUAAGGAGAAGACUGCGGGUUCGAGUCCCGUACGGAACG [U7C G23C],0.671
18,GUUCCGCUGGCGUAAUGGUAACCCGUCUCCCUCCUAAGGAGAAGACUGCGGAUUCGAGUCCCGUACGGAACG [U7C G23C G52A],0.591
19,GUUCCGCUGGCGUAAUGGUAACGCAUCUCCCUCCUAAGGAGAAGACUGCGGGUUAGAGUCCCGUACGGAACG [U7C G25A C55A],≤ 0.5

# Source: the RNAGym collection of RNA variant scans (doi:10.1126/science.aae0568)
